Screens from PubChem BioAssay.
CSC inhib – cancer stem cell inhibition | inhibition, % at 7.5 µM | cancer stem cell-like cells viability, luminescence | AID 2717 | 300,000 compounds, 1.1% hits; in the data active = inhibition above about 75%; inconclusive = no clear call, values can overlap the other calls; tested in HMLE shEcad cells
Calb FLC – affects C. albicans growth with fluconazole; C. albicans CaCi-2 (fluconazole-resistant clinical isolate) + fluconazole, Alamar Blue growth, 48 h; growth inhibition, % (test concentration not listed); 300,000 compounds, 0.57% hits; AID 1979;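 active = growth inhibition above about 58% in most replicates, limit read from the data, passing the limit was not always enough; inconclusive = exactly half the replicates above a set limit; inactive = most replicates below a set limit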;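 note: all wells also contain fluconazole at 8 µg/ml as a sub-toxic cotreatment; 0% = median of DMSO wells and 100% = median of geldanamycin control wells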
Beta cell apopt – blocks beta cell apoptosis | protection from apoptosis, % (no concentration beside the values) | INS-1E cytokine-induced death, ATP luminescence, 48 h; percent of positive-control rescue, neutral wells zero | 300,000 compounds, 0.8% hits;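 active = Every replicate reaches about 75%, or at least half do and their mean reaches it too, limit read from the data; inconclusive = At least half of replicates reach the limit but their mean does not; inactive = Under half of replicates reach the limit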;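 note: 0% = cytokine-treated negative control wells and 100% = positive control rescue; higher means more ATP so stronger rescue from cytokine killing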
T cruzi inh – T. cruzi replication inhibition | T. cruzi beta-gal in NIH3T3, luminescence, 90 h | inhibition, % (concentration not given with the values) | 300,000 compounds, 1.4% hits | AID 1885;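 active = mean inhibition across valid replicates above about 55%, limit read from the data; inconclusive = mean below that limit but half or more replicates reach it; inactive = mean below it, under half of replicates reach it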;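 note: signal also drops with host cell toxicity which is not excluded here; 0% = plate median of DMSO wells and 100% = zero luminescence signal; higher percent means less beta-gal luminescence so fewer parasites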
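System: Mouse NIH/3T3 fibroblasts infected with β-gal-expressing T. cruzi Tulahuen C4 | Quantity: NIH/3T3 cells, 5,000 per well | Reagent: 5000 reporter trypomastigotes per well | Dosing: Compound pinned at 50 nL/well, DMSO | Schedule: 3 h host attachment, then at least 90 h co-culture | Detection: GalScreen luminescence, 60 min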
Mdm2 MdmX PPI – disrupts the human Mdm2-MdmX interaction; O15151+Q00987; SaOS-2 split-luciferase Mdm2/MdmX complementation, luminescence; inhibition, % at 8 µM; 330,000 compounds, 3% hits; AID 485346;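 active = inhibition of at least 50% at 8 µM in the primary screen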
Target sequence (O15151 whole entry, looked up): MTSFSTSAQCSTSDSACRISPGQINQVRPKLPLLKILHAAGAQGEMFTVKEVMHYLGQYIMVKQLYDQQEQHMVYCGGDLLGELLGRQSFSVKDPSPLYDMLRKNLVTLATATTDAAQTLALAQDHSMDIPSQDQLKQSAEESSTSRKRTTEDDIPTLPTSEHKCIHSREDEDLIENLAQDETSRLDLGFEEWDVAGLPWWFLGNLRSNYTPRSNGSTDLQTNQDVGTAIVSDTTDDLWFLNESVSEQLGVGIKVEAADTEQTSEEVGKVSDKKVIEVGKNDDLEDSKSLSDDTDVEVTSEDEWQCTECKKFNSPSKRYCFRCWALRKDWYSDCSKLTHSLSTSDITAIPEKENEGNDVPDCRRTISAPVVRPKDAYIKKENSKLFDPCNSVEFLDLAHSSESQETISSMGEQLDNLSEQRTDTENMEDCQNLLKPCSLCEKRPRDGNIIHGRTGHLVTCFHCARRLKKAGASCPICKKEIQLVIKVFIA
Target sequence (Q00987 whole entry, looked up): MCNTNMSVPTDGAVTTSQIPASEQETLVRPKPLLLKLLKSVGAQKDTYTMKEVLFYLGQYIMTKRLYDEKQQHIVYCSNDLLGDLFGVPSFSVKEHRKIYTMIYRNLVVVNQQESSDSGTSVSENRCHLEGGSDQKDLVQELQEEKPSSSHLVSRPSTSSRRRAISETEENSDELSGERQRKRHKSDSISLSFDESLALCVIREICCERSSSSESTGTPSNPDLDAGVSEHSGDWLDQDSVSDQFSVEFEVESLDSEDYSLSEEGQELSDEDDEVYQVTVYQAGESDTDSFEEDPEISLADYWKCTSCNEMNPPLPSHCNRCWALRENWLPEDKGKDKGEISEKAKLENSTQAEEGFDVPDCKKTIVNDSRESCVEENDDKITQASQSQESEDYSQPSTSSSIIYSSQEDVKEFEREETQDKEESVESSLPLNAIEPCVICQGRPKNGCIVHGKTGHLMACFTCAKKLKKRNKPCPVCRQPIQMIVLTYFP
NLRP3 yeast inh – blocks the NALP3 inflammasome reconstituted in yeast; inhibition, % at 10 µM; AID 2825; Yeast reconstituted NLRP3/ASC/caspase-1, beta-gal luminescence, 24 h; 330,000 compounds, 0.39% hits;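 active = inhibition of 50% or more; inactive = inhibition below 50%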;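 note: plate controls were induced DMSO wells for no effect and uninduced yeast grown without galactose for full effect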
Mdm2-MdmX conf – confirmation of human Mdm2/MdmX interaction inhibitors. shares compounds with Mdm2 MdmX PPI. Mdm2-MdmX binding, luminescent assay. inhibition, % at 8 µM. 10,000 compounds, 55% hits; in the data active = inhibition above about 40%
FLuc counter – full-length luciferase inhibition in Mdm2/MdmX counter-screen; shares compounds with Mdm2 MdmX PPI; AID 504607; SaOS-2 full-length luciferase counterscreen, luminescence; 6,200 compounds, 77% hits; inhibition, % at 8 µM;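 active = mean inhibition at 8 µM reaching about 37%, which flags the compound as non-specific, limit read from the data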;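 note: p53-null SaOS-2 cells with luciferase driven by a doxycycline-inducible promoter; compound on cells about two nights before reading with doxycycline added after day one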
* hit, by the source's call; ? = inconclusive; / = no result shown. This is a sample that favours compounds with a hit; in the whole collection about 5.3% have one here.

SMILES	CSC inhib	Calb FLC	Beta cell apopt	T cruzi inh	Mdm2 MdmX PPI	NLRP3 yeast inh	Mdm2-MdmX conf	FLuc counter
COc1ccc(NC(=O)/C(C#N)=C\c2cc(C)n(-c3ccc4c(c3)OCO4)c2C)cc1	48	1	21	3	58*	13	55*	75*
O=C(CNc1cccc2ccccc12)N/N=C/c1ccc[nH]1	35	0	7	-17	-11	1	/	/
O=C(Nc1ccc([N+](=O)[O-])cc1)c1ccc(S(=O)(=O)N2CCCC2)cc1	0	12	0	10	8	16	/	/
CCOC(=O)c1ccc(NC(=O)CN2CCN(C(=O)c3ccco3)CC2)cc1	3	-2	0	-2	5	22	/	/
NS(=O)(=O)c1ccc(N=Nc2c(-c3ccccc3)[nH]n(-c3nc(-c4ccccc4)cs3)c2=O)cc1	-7	27	68	42	81*	24	28	/
CCn1c(CNC(C)=O)nnc1SCC(=O)c1ccc(Br)cc1	-7	4	5	-6	2	3	/	/
N=c1c(S(=O)(=O)c2ccc(Br)cc2)cc2c(=O)n3ccccc3nc2n1C1CCCCC1	-1	-1	-2	29	17	11	/	/
CC(=O)Nc1ccc(NC(=O)COC(=O)c2c3c(nc4ccccc24)CCN(Cc2ccccc2)C3)cc1	5	-5	0	7	51*	9	56*	84*
COc1ccc(NC(=O)Cn2ncc(Cl)c(Cl)c2=O)cc1S(=O)(=O)N1CCOCC1	51	6	-15	-31	/	/	/	/
Cc1ccc(N(C)C(=O)N2CCN(S(=O)(=O)c3c(C)cc(C)cc3C)CC2)cc1	-1	8	1	17	25	8	/	/
COc1ccc(N2CCN(CCNC(=O)c3ccc4c(c3)[nH]c(=S)n3c5ccccc5nc43)CC2)cc1	30	?	47	?	87*	26	76*	55*
CCOC(=O)c1sc(NC(=O)Nc2ccc(Cl)cc2)cc1C	70	-12	89*	65*	75*	23	86*	55*
COc1ccccc1/C=N/NC(=Nc1ccc(C)cc1)c1nc2ccccc2s1	-8	-12	1	21	16	6	/	/
COc1cccc(C(=O)Nc2ncc3c(n2)CC(c2ccc(OC)cc2OC)CC3=O)c1 (stereo not given)	/	24	0	-47	59*	12	51*	57*
C[n+]1c2n(c3ccccc31)N=C(c1ccc(-c3ccccc3)cc1)CS2	39	103*	108*	60*	80*	10	61*	26
COc1cc(-c2noc(C)c2C#Cc2ccccn2)cc(OC)c1OC	82*	9	2	-9	65*	22	78*	77*
CCc1ccc(NC(=O)CCc2nnc3ccc(N4CCC5(CC4)OCCO5)nn23)cc1	4	-13	1	-4	10	12	/	/
Cc1nn(-c2ccccc2)c(C)c1-c1nnc(-c2c(C)nn(-c3ccccc3)c2C)o1	25	-2	4	30	56*	-12	5	/
CCN1CCCC1CNC(=O)c1cn(CC)c2ccc(S(=O)(=O)N3CCCCCC3)cc2c1=O (stereo not given)	-3	-5	-10	5	6	10	/	/
COc1cccc(C(=O)/C=C/c2ccc(OCC#N)c(OC)c2)c1	0	16	-12	-20	96*	12	43*	42*
N=c1c2c(ncn1Cc1ccco1)Oc1cc(O)ccc1C2c1ccccc1 (stereo not given)	9	-8	2	5	33	-8	/	/
C[C@@]12C(=O)Nc3ccccc3C(=O)N1[C@H]1c3cc(Cl)ccc3OC[C@@H]1[C@@H]2c1ccccc1	/	/	-2	/	48	0	/	/
COc1ccc(S(=O)(=O)N2CCC(C(=O)N[C@H](C(=O)NC3CCCC3)C(C)C)CC2)cc1	-11	1	0	9	8	5	/	/
Cc1ccc(NC(=O)CSc2ccc(-c3ccccn3)nn2)cc1	0	41	0	31	55*	22	41*	79*
CCNc1nc(NCC)n2c(SCC(=O)Nc3cccc(Cl)c3)nnc2n1	-11	1	-1	6	11	13	/	/
SMILES	CSC inhib	Calb FLC	Beta cell apopt	T cruzi inh	Mdm2 MdmX PPI	NLRP3 yeast inh	Mdm2-MdmX conf	FLuc counter
O=C(O)c1cc(NC(=O)c2ccc([N+](=O)[O-])cc2)cc(NC(=O)c2ccc([N+](=O)[O-])cc2)c1	-16	4	-5	0	-17	20	/	/
CCN(CC)S(=O)(=O)c1ccc(C)c(C)c1	0	-3	-4	7	2	29	/	/
O=C(COc1cccc(Cl)c1Cl)NC1CC1	-4	/	-3	/	4	-7	/	/
N#Cc1c(-c2ccncc2)cc(-c2ccc(F)cc2)nc1N	-11	11	7	-9	16	-3	/	/
COC(=O)c1cc(-c2ccc(OC)cc2)nc2nc(SC)[nH]c(=O)c12	-12	-6	-2	-4	-14	6	/	/
O=S(=O)(c1ccc(NC(=S)Nc2ccccc2)cc1)N1CCOCC1	-1	-2	/	-31	5	18	/	/
Cc1ccc(N(C)S(=O)(=O)c2ccc(-c3cc(C)no3)s2)cc1	-20	22	-2	0	54*	47	55*	59*
COc1ccc(NC(=O)COc2cccc3c2OC(C)(C)C3)cc1OC	-2	/	-1	/	22	14	/	/
O=S(=O)(c1cccc(NC(=S)N2CCN(c3ccc(F)cc3)CC2)c1)C(F)F	2	-28	-7	-23	6	-31	/	/
COc1ccc(C(CNC(=O)c2oc3cc(C)c(C)cc3c2C)N2CCCCC2)cc1 (stereo not given)	7	-10	0	17	51*	27	-10	/
O=C(NCc1ccccn1)c1ccc(N2CCCC2)c([N+](=O)[O-])c1	/	5	-6	5	1	7	/	/
CCCCCCOc1ccc(/C(C)=N/NC2=NCCN2)cc1	100*	12	47	51	90*	29	31	/
CCC(C)Sc1cc(-c2nc3cc(C)ccn3c2NC2CCCCC2)ccc1OC (stereo not given)	/	/	/	/	84*	25	-12	/
COc1ccc(-c2nc3ccccc3nc2-c2ccc(OC)c(OC)c2)cc1OC	-5	2	2	11	6	17	/	/
COc1ccc(CCNC(=O)c2cc3c(=O)n4ccccc4nc3n(C3CCCCC3)c2=N)cc1	-12	6	20	60*	61*	19	38	69*
COc1cc(NC(=O)c2ccccc2F)ccc1NC(=O)c1cc2ccccc2o1	38	-1	22	3	68*	28	32	63*
Cc1nc2cc(-c3ccccc3)sc2c(=O)n1N	13	-2	?	4	62*	13	56*	30
